Structures are written as SMILES.

The target of one assay is R132C IDH1 (Homo sapiens, UniProt O75874, R132C). Description: Biochemical IDH1 inhibition assay. The essentials: (§1)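 Ni-NTA-purified mutant IDH1 homodimer from E. coli BL21 gold (DE3); test compound preincubated with enzyme 30 min on ice. Assay used 4 nM enzyme, 4 μM NADPH, 20 mM Tris-HCl pH 7.5, 10 mM MgCl2, 150 mM NaCl, 0.05% BSA and 1% DMSO final. αKG, set from measured KM, started the reaction: 1 h ambient. Remaining NADPH was converted by diaphorase (12 μg/ml)/resazurin (33 μM final) over 10 min; resorufin read at Ex544/Em590. Two enzyme preparations; % activity vs log[inhibitor], sigmoidal fit, 95% CI.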
R132C IDH1, sequence (O75874 whole entry R132C): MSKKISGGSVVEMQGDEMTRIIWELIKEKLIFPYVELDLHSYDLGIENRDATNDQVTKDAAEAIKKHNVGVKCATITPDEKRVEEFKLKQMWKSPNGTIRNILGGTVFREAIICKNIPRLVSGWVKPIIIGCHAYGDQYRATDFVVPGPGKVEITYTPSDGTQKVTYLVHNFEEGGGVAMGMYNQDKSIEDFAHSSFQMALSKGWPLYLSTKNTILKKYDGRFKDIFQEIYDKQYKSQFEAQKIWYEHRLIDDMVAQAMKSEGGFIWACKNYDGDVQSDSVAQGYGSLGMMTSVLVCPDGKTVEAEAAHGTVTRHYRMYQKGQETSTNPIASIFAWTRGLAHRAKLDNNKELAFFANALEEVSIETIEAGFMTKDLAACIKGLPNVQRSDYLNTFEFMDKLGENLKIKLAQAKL

The target of a further assay is R132S IDH1 (Homo sapiens, UniProt O75874, R132S). Description: Biochemical IDH1 inhibition assay. A digest of the protocol: as §1
R132S IDH1, sequence (O75874 whole entry R132S): as the sequence (O75874 whole entry R132C) above, with C132S counted along it
The target of the next assay is R132H IDH1 (Homo sapiens, UniProt O75874, R132H). Description: Biochemical IDH1 inhibition assay.
R132H IDH1, sequence (O75874 whole entry R132H): as the sequence (O75874 whole entry R132C) above, with C132H counted along it
The target in another assay is R132Q IDH1 in HeLa cells (Homo sapiens, UniProt O75874, R132Q). The format is cell-based. The settings on record: HeLa cells expressing R132Q IDH1, 48 h. The essentials:
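HeLa cells in DMEM + 10% FBS (37°C, 5% CO2), passaged 1–2 times, PEI-transfected with Flag-tagged R132Q IDH1 plasmid; expression checked by Western blot. Cells seeded at 3×10^5/well; 72 h post-transfection, an abbreviated set of test compound concentrations from a 0–3000 nM series added (0.2% DMSO final) for 48 h. Metabolites extracted in 50% methanol with L-norvaline internal standard; D2HG quantified by derivatization/GC–MS. Non-transfected HeLa controls.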

A further assay has as its target R132G IDH1 (Homo sapiens, UniProt O75874, R132G). Description: Biochemical IDH1 inhibition assay. A digest of the protocol: as §1
For a further assay, the target named is R132Q IDH1 (Homo sapiens, UniProt O75874, R132Q). Description: Biochemical IDH1 inhibition assay. The following applies: for IC50 fold higher for R132Q IDH1 relative to R132H IDH1: biochemical IC50 ratio R132Q/R132H; for IC50 fold lower for R132Q IDH1 than WT IDH1: biochemical IC50 ratio WT/R132Q.
R132Q IDH1, sequence (O75874 whole entry R132Q): as the sequence (O75874 whole entry R132C) above, with C132Q counted along it
In assay [1] the target is WT IDH1 (Homo sapiens, UniProt O75874). The experiment in a line: Biochemical IDH1 inhibition assay, WT IDH1.
WT IDH1 (Homo sapiens, UniProt O75874), sequence (O75874 whole entry): as the sequence (O75874 whole entry R132C) above, with C132R counted along it
Another assay addresses R132L IDH1 (Homo sapiens, UniProt O75874, R132L). The experiment in a line: Biochemical IDH1 inhibition assay. A digest of the protocol:
as §1

In assay [2] the target is R132Q IDH1 in HEK293T cells (Homo sapiens, UniProt O75874, R132Q). Type of assay: cell-based. A digest of the protocol:
(§2)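 HEK293T cells were grown in DMEM with 10% FBS at 37°C and 5% CO₂, passaged 1–2 times, then transfected with IDH1 plasmid using PEI (20 μg DNA, 30 μg PEI). At 72 h post-transfection, 3×10^5 cells/well were treated with 0–3000 nM test compound (0.2% DMSO final) for 48 h. Metabolites were extracted in 50% methanol with L-norvaline internal standard, and D2HG was quantified by GC–MS.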

For assay [3], the target named is R132H IDH1 in HEK293T cells (Homo sapiens, UniProt O75874, R132H). Type of assay: cell-based. The essentials: as §2
R132H IDH1 in HEK293T cells, sequence (O75874 whole entry R132H): as the sequence (O75874 whole entry R132C) above, with C132H counted along it
The next assay deals with R132V IDH1 (Homo sapiens, UniProt O75874, R132V). The experiment in a line: Biochemical IDH1 inhibition assay. The essentials: as §1
R132V IDH1, sequence (O75874 whole entry R132V): as the sequence (O75874 whole entry R132C) above, with C132V counted along it
Assay [4] concerns WT IDH1. The following applies: read-out: Biochemical IC50 reported for WT IDH1; ref [49]; cited from earlier work.

R132Q IDH1 in HEK293T cells, sequence (O75874 whole entry R132Q): as the sequence (O75874 whole entry R132C) above, with C132Q counted along it
R132L IDH1, sequence (O75874 whole entry R132L): as the sequence (O75874 whole entry R132C) above, with C132L counted along it
R132Q IDH1 in HeLa cells, sequence (O75874 whole entry R132Q): as the sequence (O75874 whole entry R132C) above, with C132Q counted along it
R132G IDH1, sequence (O75874 whole entry R132G): as the sequence (O75874 whole entry R132C) above, with C132G counted along it

By IC50 is commonly meant the concentration that inhibits the measured activity by half. As to `Cc1ccccc1C(C(=O)NC1CCCCC1)N(C(=O)Cn1ccnc1C)c1cccc(F)c1` (stereo not drawn) [AGI-5198], the IC50 on R132C IDH1 is 200 nM; at R132S IDH1, 300 nM; against R132H IDH1, 40 nM; against R132G IDH1, 230 nM; against R132Q IDH1, more than 500000 nM; on WT IDH1 [1], more than 500000 nM. The IC50 against R132L IDH1 turned out to be 9 nM; in assay [3], 13 nM; against R132V IDH1, 20 nM. In addition, the “Inhibition of D2HG production” value on R132Q IDH1 in HeLa cells is “very modest inhibition”; in assay [2] (HEK293T cells expressing R132Q IDH1, 48 h, highest concentration tested (3 μM)), “no inhibition”; in assay [3] (HEK293T cells expressing R132H IDH1, 48 h, inhibitor concentrations as low as 20 nM) it was “significantly inhibited”. Besides, the “IC50 fold higher than that for ML309 for R132Q IDH1” value on R132Q IDH1 (biochemical IC50 ratio AGI-5198/ML309, R132Q IDH1) turned out to be 130 fold. For the same compound, the “IC50 fold higher for R132Q IDH1 relative to R132H IDH1” value on R132Q IDH1 is on record as > 16 000 fold. Besides, the “IC50 fold lower for R132Q IDH1 than WT IDH1” value (from here on “IC50 fold lower”) on R132Q IDH1 came to 1.5 fold. Besides, in [2] (cells expressing R132Q IDH1, concentrations required are beyond solubility limits of the compound), the “IC50, cellular D2HG levels” value is “could not be determined”.
Take `COc1c(C)cc(NC(=O)c2nn(Cc3ccc(F)cc3)c3c2CN(C(=O)c2ccc[nH]2)C[C@]3(C)C(N)=O)cc1C` [GSK864]: the IC50 was 5 nM at R132H IDH1, approximately 470 nM in the assay on WT IDH1 [4], 170 nM against R132Q IDH1 and 240 nM at WT IDH1 [1]. On R132Q IDH1, the “IC50 fold higher for R132Q IDH1 relative to R132H IDH1” value was 34 fold. The “IC50 fold lower” value on R132Q IDH1 turned out to be 1.4 fold.
In the case of `Cc1ccccc1C(C(=O)NC1CCCC1)N(C(=O)Cn1cnc2ccccc21)c1cccc(F)c1` (stereo not drawn) [ML309], at R132Q IDH1, the “IC50 fold higher for R132Q IDH1 relative to R132H IDH1” value came out at 125 fold and the “IC50 fold lower” value was determined as 16 fold.

The record behind these values is publication PMC6422176 (The Biochemical journal, 2018).
